High-throughput results (PubChem BioAssay)
Most compounds without a hit are left out; they make up all but 1.8% or so of the library.
STAT1 inh: STAT1 signaling inhibition | 200,000 compounds, 0.35% hits | inhibition, % at 5.5 µM | NIH 3T3 STAT1-luciferase reporter, IFN-gamma, luminescence | AID 920;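 active = inhibition above a set limit, the mean inhibition across all tested compounds plus 3 SD, cut at about 34% in these data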;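 note: 0% = IFN-gamma with DMSO and 100% = IFN-gamma with 300 µM nifuroxazide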
C8 TRAIL sens: caspase-8 TRAIL sensitization. inhibition (viability loss, TRAIL sensitization), % at 10 µM. NB7+C8 cells + TRAIL, ATPlite viability luminescence. 360,000 compounds, 1% hits. AID 624354;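 active = compounds causing at least 50% loss of cell viability in the single-dose screen, relative to plate controls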
STAT3 act: activators of IL-6 induced STAT3 signaling. activation (% of control), % at 5.6 µM. 190,000 compounds, 0.91% hits. U3A cells, IL-6 STAT3-luciferase reporter, luminescence; 100% = signal with IL-6 EC80 alone;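 active = activation above the screen-wide mean of compound activation plus 3 SD, cut at about 130% in these data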;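 note: 0% = background luminescence of wells with medium and substrate only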
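System – human U3A cells carrying STAT3-luciferase construct · Probe or stimulus – Interleukin-6, 33 ng/mL · Schedule – compound 1 h, then IL-6 6 h at 37 °C · Signal – luminescence from STAT3-driven luciferase reporter · Evaluation – percent of IL-6-only median luminescence · Benchmarks – IL-6-only high control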
PPC-1+TRAIL kill: compounds killing PPC-1 cancer cells with TRAIL present (potentiator screen, no TRAIL-free arm); AID 1443; 220,000 compounds, 0.41% hits; PPC-1 cells + TRAIL, ATPLite viability luminescence; cell killing (% activity), % at 4 µM or 5 µM;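 active = cell killing above 50% in the first pass at 4 µM, then a duplicate retest at 5 µM averaging 50% or more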;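 note: plate controls were cells with TRAIL plus DMSO for no effect and medium-only wells lacking cells for full effect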
STAT3 inh: STAT3 signaling inhibition; U3A cells, IL-6 STAT3-luciferase reporter, luminescence; host cell line lacks STAT1; inhibition, % at 5.5 µM; 190,000 compounds, 0.89% hits; AID 862;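 active = inhibition above the mean inhibition across all screened compounds plus 3 SD, cut at about 44% in these data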;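 note: 0% = DMSO only wells and 100% = 100 µM nifuroxazide control wells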
Numbers without * were called inactive; . = not tested or not shown.

SMILES	STAT1 inh	C8 TRAIL sens	STAT3 act	PPC-1+TRAIL kill	STAT3 inh
Cc1cccc(NC2=C/C(=N/S(=O)(=O)c3cccs3)c3ccccc3C2=O)c1	3	95*	116	51*	-8
Cc1ccc(C(=O)Nc2nc3ccccc3n2CCN2CCCC2)cc1	-45	39	157*	5	-61
CC(C)(C)c1ccc(S(=O)(=O)N2CCN(c3ncccn3)CC2)cc1	-1	-2	90	10	20
O=C1/C(=C\c2cccs2)Sc2ccc3ccccc3c21	-6	37	180*	12	-94
CCCCCN(C(=O)CSc1n[nH]c(-c2ccc(C)cc2)n1)c1c(N)n(CCCC)c(=O)[nH]c1=O	.	55*	.	.	.
CCCC(=O)Nc1nc2ccc(OCC)cc2s1	-55	21	101	0	4
Cc1cc(C)nc(N/N=C/c2ccccc2)n1	-9	13	101	.	5
Cn1cnc([N+](=O)[O-])c1Sc1ncnc2nc[nH]c12	.	67*	.	17	.
CC1Sc2ccc(S(=O)(=O)CCC(=O)NC(C)c3ccccc3)cc2NC1=O (stereo not given)	.	10	.	.	.
Fc1ccc(Nc2ccc3ccccc3n2)c(F)c1	44*	40	41	28	72*
Cc1ccc(N=Nc2c(O)c3ccccc3[nH]c2=O)c(S(=O)(=O)N(C)C)c1	.	.	.	55*	.
CC(=O)Nc1sc(C)c(C)c1C(=O)OCC(=O)N(CC(C)C)c1c(N)n(Cc2ccccc2)c(=O)[nH]c1=O	.	95*	.	.	.
COc1ccc2nc(NC(=O)c3ccco3)sc2c1	.	67*	.	.	.
O=C(Nc1ccc2ccccc2n1)Nc1ccccc1F	.	10	.	.	.
CCOc1ccc(-c2cc(C(=O)N3CCCC3)c3ccccc3n2)cc1	.	64*	.	.	.
CC(C)C[C@@H](CN1CCCC1CN1C(=S)NC[C@@H]1Cc1ccc(O)cc1)N1C[C@H](Cc2ccc(O)cc2)N(CC2CCCCCC2)C1=S (stereo not given in full)	.	53*	.	.	.
c1csc(-c2ccc(N3CCOCC3)nn2)c1	.	60*	.	.	.
COc1ccc(-c2cc3ccccc3cn2)cc1	.	55*	.	.	.
C/C=C(/C)C(=O)OC1CC(C)(C)C[C@H]2C3=CC[C@@H]4[C@@]5(C)CCC(O[C@@H]6O[C@@H](C(=O)O)[C@@H](O)C(O[C@@H]7OC[C@H](O)[C@@H](O)[C@@H]7O[C@@H]7OC(CO)C(O)[C@@H](O)[C@@H]7O)C6O[C@@H]6OC(CO)C(O)C(O)C6O)[C@@](C)(CO)[C@@H]5CC[C@]4(C)[C@]3(C)CC(O)[C@@]12CO (stereo not given in full)	.	-3	.	.	.
CC1SC(c2ccc(F)cc2)N(CCc2ccccc2)C1=O (stereo not given)	.	-2	.	.	.
C[C@@H]1CN([C@H](C)CO)C(=O)CCCn2cc(nn2)CO[C@H]1CN(C)C(=O)OCc1ccccc1	.	-15	.	.	.
CCN(CC)CCn1c(NC(=O)c2ccc(Cl)cc2)nc2ccccc21	-16	32	136*	-22	-42
O=C(Nc1ccc(O)cc1)c1ccc2c(c1)C(=O)N(Cc1ccccc1)C2=O	.	63*	.	.	.
O=C(O)c1ccc(NC2=C/C(=N/S(=O)(=O)c3cccs3)c3ccccc3C2=O)cc1	.	55*	.	.	.
S=C(Nc1ccc(Cl)cc1)c1nc2ccccc2[nH]1	-76	69*	100	26	1
SMILES	STAT1 inh	C8 TRAIL sens	STAT3 act	PPC-1+TRAIL kill	STAT3 inh
NS(=O)(=O)c1ccc(NC2=CC(=O)C(=O)c3ccccc32)cc1	.	64*	.	.	.
CC1=C(C)C(=O)N(C(C)CCc2ccccc2)C1=O (stereo not given)	.	-4	.	.	.
CC(C)(C)NC(=O)NC(=O)CN1CCN(c2cccc(Cl)c2)CC1	.	-8	.	-16	.
CNc1nc(Cl)nc2c1ncn2-c1ccccc1	.	3	.	.	.
CCCCCCCNC(=O)C1(CC2CC(c3ccc(Cl)cc3)=NO2)CCN(C(=O)Cc2ccc(F)cc2)CC1 (stereo not given)	.	22	.	.	.
O=C(Cn1ncc(Cl)c(Cl)c1=O)NC1CCS(=O)(=O)C1 (stereo not given)	.	4	.	-1	.
Cc1cc(NC(=O)C(C)SCC(=O)Nc2cc(C(F)(F)F)ccc2N2CCOCC2)no1 (stereo not given)	.	14	.	.	.
COc1ccc(/C=C2/Sc3ccc(C(=O)NCCN4CCCCCC4)cc3NC2=O)cc1	.	79*	.	.	.
CC1CCCCC1NC(=O)CSc1nnc(C(F)(F)F)n1C (stereo not given)	.	-21	.	.	.
O=C(Nc1ccc(N2CCOCC2)cc1)c1nc2ccccc2s1	.	16	.	33	.
CC(=O)c1cccc(N2Cc3ccccc3C2=NC(=O)CCl)c1	-2	5	96	34	13
COc1ccc(-n2c(C)cc(/C=C3\C(=O)NN(c4ccccc4)C3=O)c2C)cc1	-4	12	109	28	-10
O=C(Nc1ccc2c(c1)OCO2)c1ccncc1	-6	2	106	-2	0
Clc1ccc(-c2cn3ccccc3n2)cc1	.	44	.	.	.
CCn1c(SC(C)C(=O)Nc2nccs2)nnc1-c1ccncc1 (stereo not given)	.	-20	.	.	.
O=C(NCCc1nc2ccccc2[nH]1)c1ccc(Br)o1	.	-10	.	.	.
COc1cc(C)c(Br)cc1S(=O)(=O)NCc1cccs1	.	6	.	.	.
Cn1nc(-c2ccc(Cl)cc2)nc2c(=O)n(C)c(=O)nc1-2	88*	.	43	48	74*
CCCCOc1ccc(-c2nc(SCC(N)=O)n[nH]2)cc1	-11	16	111	7	-10
CC(=O)Nc1cccc(-c2csc(Nc3ccc(C)cn3)n2)c1	-128	64*	79	16	24
O=C(N/N=C1\CCc2ccccc21)c1ccccc1O	-4	63*	76	54*	24
CC(CNS(=O)(=O)c1ccccc1)(c1ccccc1)N1CCCCC1 (stereo not given)	.	-2	.	3	.
O=C(/C=C/c1ccccc1O)c1ccccc1	.	3	.	.	.
Cc1cc(C)cc(OCC(=O)OCC(=O)NC2CCCCCC2)c1	.	14	.	.	.
CCn1cc(CN2CCc3c([nH]c4ccccc34)C2c2cccc(OC)c2)c(C)n1 (stereo not given)	-5	-9	133*	10	-30
SMILES	STAT1 inh	C8 TRAIL sens	STAT3 act	PPC-1+TRAIL kill	STAT3 inh
O=C(/C=C\Nc1ccccn1)c1ccc(Cl)cc1	56*	82*	21	71*	100*
Cc1cc(C2=NNC(=NC3CC3)SC2)c(C)n1-c1ccccc1	91*	79*	12	6	105*
Clc1cc(Sc2ccc(Br)cc2)nnc1-c1ccccc1	2	4	138*	25	-48
C[C@H](CO)N1C[C@H](C)[C@@H](CN(C)C(=O)NC2CCCCC2)Oc2c(NS(=O)(=O)c3ccc(F)cc3)cccc2C1=O	.	-10	.	.	.
Nc1nc(N)c(N=Nc2ccccc2)c(=O)[nH]1	.	64*	.	.	.
O=C(OCc1cc(=O)oc2cc(O)ccc12)c1cc(S(=O)(=O)N2CCOCC2)ccc1F	.	68*	.	.	.
COc1ccc(C(=O)O/N=C(\N)c2ccccn2)cc1	.	92*	.	.	.
Cc1ccc(-c2nc(C)sc2CC(=O)OCC(=O)Nc2ccc(F)c(Cl)c2)cc1	.	-3	.	.	.
O=C(N=c1nc2ccccn2s1)c1ccccc1	.	84*	.	84*	.
Nc1nc(-c2ccccc2)nc2sc3c(c12)CCCC3	-102	76*	105	55*	-9
O=C(COc1coc(CN2CCN(Cc3ccccc3)CC2)cc1=O)Nc1ccccc1	.	7	.	.	.
COc1ccccc1CNC(=O)C1(C)CCN1Cc1ccc(OC(F)(F)F)cc1 (stereo not given)	.	-1	.	.	.
Cc1ccc2nc(-c3ccc(SCC(=O)N4CCc5ccccc54)nc3)[nH]c2c1	-35	65*	143*	56*	-43
Cc1ccc2nc(NC(=O)c3ccc(-c4nc5ccccc5s4)s3)sc2c1	-4	67*	84	11	19
